In ChEMBL document CHEMBL3804788, “The design of 8-hydroxyquinoline tetracyclic lactams as HIV-1 integrase strand transfer inhibitors” (Eur J Med Chem, 2016):
Values after ≈ are worked out from the molar mass of the structure shown.

Assays:
[1] = system: Human immunodeficiency virus type 1 integrase (Human immunodeficiency virus 1), Q7ZJM1 [Q148K]; test: (§1) Inhibition of pseudotype HIV1 integrase Q148K mutant strand transfer activity in HIV1 infected human CIP4 cells assessed as ratio of IC50 for pseudotype HIV1 integrase Q148K mutant strand transfer activity to IC50 for pseudotype HIV1 integrase strand transfer activity after 2 days by luciferase reporter gene assay; type: cell-based
[2] = system: Human immunodeficiency virus type 1 integrase (Human immunodeficiency virus 1), Q7ZJM1 [G140S,Q148H]; test: as §1, with “G140S/Q148H double” for “Q148K”; type: cell-based
[3] = Cytotoxicity against human CIP4 cells; type: cell-based
[4] = Oral bioavailability in beagle dog after 24 hrs by LC-MS/MS analysis; type: ADME, organism-based, Canis lupus familiaris; conditions: in vivo
[5] = Intrinsic aqueous solubility of compound by chemiluminescent nitrogen detection method; type: physicochemical; conditions: buffer
[6] = system: Rattus norvegicus; test: Total clearance in Sprague-Dawley rat at 1 mg/kg, iv or 5 mg/kg, po after 24 hrs by LC-MS/MS analysis relative to hepatic blood flow; type: ADME, organism-based, Liver; conditions: in vivo
[7] = system: Canis familiaris; test: Total clearance in iv or po dosed beagle dog after 24 hrs by LC-MS/MS analysis relative to hepatic blood flow; type: ADME, organism-based, Canis lupus familiaris, Liver; conditions: in vivo
[8] = Half life in iv or po dosed beagle dog by LC-MS/MS analysis; type: ADME, organism-based, Canis lupus familiaris; conditions: in vivo
[9] = Total clearance in iv or po dosed beagle dog after 24 hrs by LC-MS/MS analysis; type: ADME, organism-based, Canis lupus familiaris; conditions: in vivo
[10] = Apparent permeability of compound; type: physicochemical; conditions: not told
[11] = Half life in Sprague-Dawley rat at 1 mg/kg, iv or 5 mg/kg, po by LC-MS/MS analysis; type: ADME, organism-based; conditions: in vivo
[12] = Oral bioavailability in Sprague-Dawley rat at 5 mg/kg after 24 hrs by LC-MS/MS analysis; type: ADME, organism-based; conditions: in vivo
[13] = Total clearance in Sprague-Dawley rat at 1 mg/kg, iv or 5 mg/kg, po after 24 hrs by LC-MS/MS analysis; type: ADME, organism-based; conditions: in vivo
[14] = target: Human immunodeficiency virus type 1 integrase (Human immunodeficiency virus 1) (UniProt Q7ZJM1); test: Ratio of IC50 for pseudotype HIV1 integrase strand transfer activity in presence of 40% human serum albumin to IC50 for pseudotype HIV1 integrase strand transfer activity
How it was run: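 Single-round assay with a self-inactivating pseudotyped HIV (PHIV) lentiviral luciferase vector. CIP4 cells (2 × 10^4/well) were infected with enough PHIV to give about 50,000 relative light units. Cells were incubated 2 days with compound at varying concentrations, with or without 40% human serum albumin. Infection was read as luciferase luminescence (Steady-Glo). Serum shift is the IC50 with albumin divided by the IC50 without.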

| SMILES | Ratio IC50 [1] | Ratio IC50 [2] | CC50 [3] [µM] | other results |
| --- | --- | --- | --- | --- |
| O=C(NCc1ccc(F)cc1)c1cn2c(c(O)c1=O)C(=O)N1CCCO[C@H]1C2 | 2.4 |  |  |  |
| NC(=O)c1c2c(c(O)c3ncc(Cc4cccc(Cl)c4F)cc13)C(=O)N1CCC[C@H]1C2 | 0.6 | 2.6 | 36.8 |  |
| NC(=O)c1c2c(c(O)c3ncc(Cc4cccc(Cl)c4F)cc13)C(=O)N1CCCC[C@H]21 | 1.4 | 2.8 | 24.4 | bioavailability [4]: 14%; solubility [5]: 25 µM (≈ 11 µg/mL); CL [6]: 2%; CL [7]: 5%; half-life [8]: 708 min; clearance [9]: 2.8 mL/min/kg; Papp [10]: 6 ×10⁻⁶ cm/s; half-life [11]: 432 min; bioavailability [12]: 2%; clearance [13]: 1.4 mL/min/kg |
| O=C1c2c(cc3cc(Cc4cccc(Cl)c4F)cnc3c2O)CN2CCCN12 | 0.4 | 2.3 |  | Ratio IC50 [14]: 9 |
| Cn1c(=O)c(C(=O)NCCO)c(O)c2ncc(Cc3ccc(F)cc3)cc21 | 40 |  |  |  |
| NC(=O)c1c2c(c(O)c3ncc(Cc4cccc(Cl)c4F)cc13)C(=O)N1CCCC[C@@H]21 | 0.1 | 3.7 | 5.18 |  |
| N#Cc1c2c(c(O)c3ncc(Cc4cccc(Cl)c4F)cc13)C(=O)N1CCC[C@H]21 | 216 | 456 | 7.27 |  |
| N#Cc1c2c(c(O)c3ncc(Cc4cccc(Cl)c4F)cc13)C(=O)N1CCC[C@H]1C2 | 1.4 | 2.8 | 50 |  |
| N#Cc1c2c(c(O)c3ncc(Cc4cccc(Cl)c4F)cc13)C(=O)N1CCCC[C@@H]21 | 17 | 93 | 3.36 |  |
| NC(=O)c1c2c(c(O)c3ncc(Cc4cccc(Cl)c4F)cc13)C(=O)N1CCC[C@@H]1C2 | 0.6 | 0.4 | 21.1 |  |
| N#Cc1c2c(c(O)c3ncc(Cc4cccc(Cl)c4F)cc13)C(=O)N1CCC[C@@H]21 | 31 | 131 | 1.83 |  |
| N#Cc1c2c(c(O)c3ncc(Cc4cccc(Cl)c4F)cc13)C(=O)N1CCC[C@@H]1C2 | 0.8 | 1.5 | 12.8 |  |
| N#Cc1c2c(c(O)c3ncc(Cc4cccc(Cl)c4F)cc13)C(=O)N1CCCN1C2 | 1.3 | 8 |  | Ratio IC50 [14]: 188 |
| N#Cc1c2c(c(O)c3ncc(Cc4cccc(Cl)c4F)cc13)C(=O)N1CCCC[C@H]21 | 8.8 | 17 | 7.05 |  |
